Assay results reported in ChEMBL document CHEMBL3098002, “Cassaine diterpene alkaloids from Erythrophleum fordii and their anti-angiogenic effect” (Bioorg Med Chem Lett, 2014).
Activity calls are given as the source filed them. No cut-off for these calls is given here.

What was measured:
HUVEC [1] = experiment: Antiangiogenic activity against HUVEC assessed as inhibition of capillary-like tube formation at 3 ug/ml after 15 hrs by Matrigel assay relative to control; type: functional; settings: Homo sapiens
How it was run: (§1)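 HUVECs were grown in M199 with 20% FBS, 1% penicillin/streptomycin, 0.01% heparin and ECGS on 0.2% gelatin-coated plates at 37 °C in 5% CO2. For the assay, 1 × 10^4 cells were suspended in medium containing compound and added onto polymerized Matrigel at 37 °C. Cultures were photographed at ×100 and tubes counted. Values were normalized to solvent controls (100%), n = 3, mean ± SD.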

HUVEC [2] = experiment: Cytotoxicity against HUVEC assessed as cell viability at 3 to 30 ug/ml after 48 hrs by MTT assay; type: cell-based; settings: human
How it was run: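 HUVECs were grown on gelatin-coated plates to 80% confluency, then treated for 48 h alongside a 0.1% DMSO control. MTT was added to a final 0.05% for 3 h at 37 °C. Formazan was dissolved in DMSO and read at 570 nm against 630 nm reference. Viability was expressed as a percentage of untreated cells.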

HUVEC [3] = experiment: Antiangiogenic activity against HUVEC assessed as inhibition of capillary-like tube formation at 30 ug/ml after 15 hrs by Matrigel assay relative to control; type: functional; settings: Homo sapiens; how it was run: as §1
HUVEC [4] = experiment: Antiangiogenic activity against HUVEC assessed as inhibition of capillary-like tube formation at 3 to 30 ug/ml after 15 hrs by Matrigel assay relative to control; type: functional, cell-based; settings: Homo sapiens; how it was run: as §1
HUVEC [5] = experiment: Cytotoxicity against HUVEC at 3 to 30 ug/ml by LDH release assay; type: cell-based; settings: human

Row | Structure (SMILES) | inhibition (HUVEC [1]) | Activity (HUVEC [2]) | inhibition at 3 µg/mL (HUVEC [1]) [%] | inhibition at 30 µg/mL (HUVEC [3]) [%] | inhibition (HUVEC [4]) | Activity (HUVEC [5])
1 | COC(=O)[C@@]1(C)[C@@H](OC(C)=O)CC[C@@]2(C)[C@H]1[C@@H](O)C(=O)[C@H]1[C@@H](C)/C(=C/C(=O)N(C)CCO)CC[C@@H]12 | Active | Non-toxic |  |  |  | 
2 | COc1cc(/C=C/C(=O)CC(=O)/C=C/c2ccc(O)c(OC)c2)ccc1O [CURCUMIN] |  |  | 45 |  |  | 
3 | COC(=O)[C@]1(C)[C@@H]2CC[C@H]3[C@@H](C)/C(=C/C(=O)N(C)CCO)CC[C@@H]3[C@@]2(C)CC[C@@H]1O | Active | Non-toxic |  |  |  | 
4 | COC(=O)[C@@]1(C)[C@@H](OC(C)=O)CC[C@@]2(C)[C@H]1CC(=O)[C@H]1[C@@H](C)/C(=C/C(=O)N(C)CCO)CC[C@@H]12 |  | Non-toxic | 42 | 4.5 | Active | Toxic
5 | COC(=O)[C@@]1(C)CCC[C@@]2(C)[C@H]1[C@@H](O)C(=O)[C@H]1[C@@H](C)/C(=C/C(=O)N(C)CCO)CC[C@@H]12 | Active | Non-toxic |  |  |  | 
6 | COC(=O)[C@@]1(C)CCC[C@@]2(C)[C@H]1CC(=O)[C@H]1[C@@H](C)/C(=C/C(=O)N(C)CCO)CC[C@@H]12 | Active | Non-toxic |  |  |  | 
7 | COC(=O)[C@]1(C)[C@@H]2CC(=O)[C@H]3[C@@H](C)/C(=C/C(=O)N(C)CCO)CC[C@@H]3[C@@]2(C)CC[C@@H]1O | Active | Non-toxic |  |  |  | 
